“Also recorded” adds a separate entry of the source.
Tests used:
Leishmania = details: cited from earlier work
[1] = test system: auditory outer hair cells (organ of Corti explants); assay: Toxicity assay in cochlear explants; format: cell-based, CBA/J mice
Outline: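 Organ of Corti explants from postnatal day 2–3 CBA/J mice were kept in serum-free medium with supplement, BSA, glutamine and glucose, and pre-incubated about 48 h. They were then exposed to drug for 72 h, fixed in 4% PFA, permeabilised and stained with rhodamine phalloidin. Hair cells were counted apex to base under 50x oil and compared with a cytocochleogram database. Loss was reported as percent averaged over the whole explant length.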

[2] = test system: L. tarentolae S30 translation (leishmanial ribosomes); assay: Cell-free inhibition of translation, L. tarentolae LEXSY system; format: biochemical, Leishmania tarentolae; details: relative to PAR
Outline: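 Leishmania tarentolae cell-free LEXSY translation system driven by a pLEXSY-in-vitro2 vector encoding EGFP. Reactions with varied aminoglycoside concentrations ran 120 min at 26°C, and GFP fluorescence was read directly (ex 488, em 507 nm). Each curve used at least six concentrations. IC50 values came from concentration-response fits of at least three independent repeats.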

[3] = test system: intracellular L. donovani amastigotes; assay: Inhibition of L. donovani amastigotes in infected THP-1 macrophages; format: cell-based, Leishmania donovani; details: 1 μM, positive control
Outline: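 THP-1 cells were differentiated with 25 ng/ml PMA for 24 h at 37°C, then infected with stationary-phase luciferase-expressing L. donovani promastigotes (5:1 parasite:macrophage) for 24 h and washed free of external parasites. Infected macrophages were trypsinised, checked by Giemsa stain and plated in triplicate (5 × 10^5 cells/ml). Compounds in medium with 1% DMSO were added for 48 h; lysates were read by Bright-Glo luminescence. Medium ± DMSO served as 0% inhibition; amphotericin B 1 μM was the positive control on each plate.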

## CNC(C)C1CCC(N)C(OC2C(N)CC(N)C(OC3OCC(C)(O)C(NC)C3O)C2O)O1 (centres unmarked) [Gentamicin]
Leishmania
  anti-leishmanial activity (in words): lack an anti-leishmanial activity

## CN[C@@H]1[C@@H](O)[C@@H](O[C@@H]2[C@@H](O)[C@H](O[C@H]3O[C@H]([C@@H](C)O)[C@@H](O)[C@H](O)[C@H]3N)[C@@H](N)C[C@H]2N)OC[C@]1(C)O [G418, Geneticin]
[1]; murine explants, 72 h
  toxicity to auditory outer hair cells along entire length of explant (in words): high toxicity
[2]
  times more potent in inhibiting leishmanial ribosomal translation than PAR: 20 times

## C[C@@H]1[C@H](O)[C@@H](C)/C=C/C=C/C=C/C=C/C=C/C=C/C=C/[C@H](O[C@@H]2O[C@H](C)[C@@H](O)[C@H](N)[C@@H]2O)C[C@@H]2O[C@](O)(C[C@@H](O)C[C@@H](O)[C@H](O)CC[C@@H](O)C[C@@H](O)CC(=O)O[C@H]1C)C[C@H](O)[C@H]2C(=O)O [Amphotericin B]
[3]
  decrease in intracellular amastigotes: > 90%

## NC[C@@H]1O[C@H](O[C@H]2[C@@H](O)[C@H](O[C@@H]3[C@@H](O)[C@H](N)C[C@H](N)[C@H]3O[C@H]3O[C@H](CO)[C@@H](O)[C@H](O)[C@H]3N)O[C@@H]2CO)[C@H](N)[C@@H](O)[C@@H]1O [PAR, Paromomycin]
[1]; 10 μM, 72 h
  outer hair cell pathology, basal turn of explant: intact
[1]; 22 μM, 72 h
  outer hair cell pathology, basal turn of explant: significant loss of OHC; also recorded: partial destruction of outer hair cells
[1]; 33 μM, 72 h
  outer hair cell pathology, basal turn of explant: complete destruction; also recorded: complete elimination of basal-turn outer hair cells
[1]; murine explants, 72 h exposure
  IC Coch50 (outer hair cell loss in cochlear explants): 30 µM
